Data taken from PubChem BioAssay AID651876 (Broad Institute, 2012).
Where “and” joins values, the source holds several entries; their conditions need not be identical. Identical values can stand only once. Calls of active or inactive are those of the source.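 The calls were made as follows: active = inhibition above 20% at 50 µM; inactive = the rest.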

Biological target: Kelch-like ECH-associated protein 1 (Homo sapiens) (UniProt Q14145)
Assay: competitive SPR blockade of Keap1/Nrf2 binding – biophysical, dry powder, orthogonal assay for Keap1-Nrf2 interaction inhibitor project, confirmation (AID 651876)
Conditions: Keap1 Kelch binding to Nrf2 peptide, stronger effect = higher value
Outline: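 Test system: Keap1 Kelch domain, biochemical. Quantity: 40 nM Kelch domain. Also added: biotinylated 16mer Nrf2 peptide captured on streptavidin CM5 surface. Doses: compound at 5 or 50 µM. Times: room-temperature preincubation, 25 °C binding. Signal: Double-referenced surface plasmon resonance, initial association-phase slopes. Measure: % inhibition via free Kelch domain fraction.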

Kelch-like ECH-associated protein 1 (Homo sapiens), sequence (Q14145 whole entry, looked up): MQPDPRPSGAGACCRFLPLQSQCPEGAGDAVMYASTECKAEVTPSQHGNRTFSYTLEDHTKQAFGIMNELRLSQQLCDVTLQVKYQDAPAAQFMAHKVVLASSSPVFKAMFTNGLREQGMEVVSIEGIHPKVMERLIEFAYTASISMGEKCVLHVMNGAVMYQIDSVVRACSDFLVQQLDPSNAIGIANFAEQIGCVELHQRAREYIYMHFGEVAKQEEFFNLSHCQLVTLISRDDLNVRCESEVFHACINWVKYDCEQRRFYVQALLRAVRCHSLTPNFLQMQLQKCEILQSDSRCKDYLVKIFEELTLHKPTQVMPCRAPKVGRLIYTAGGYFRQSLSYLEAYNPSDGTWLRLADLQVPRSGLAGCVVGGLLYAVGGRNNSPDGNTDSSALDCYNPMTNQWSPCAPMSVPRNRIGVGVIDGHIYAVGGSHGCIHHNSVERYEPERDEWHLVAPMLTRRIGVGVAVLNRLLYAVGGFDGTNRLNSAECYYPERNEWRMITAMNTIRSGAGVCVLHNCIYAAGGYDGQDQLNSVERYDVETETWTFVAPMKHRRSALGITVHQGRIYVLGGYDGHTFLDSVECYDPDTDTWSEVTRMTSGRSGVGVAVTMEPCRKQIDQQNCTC

inhibition (at 50 µM) | inhibition (inhibition, at 5 µM) | SMILES
1.5% (inactive) | -0.6% | Cc1cc(C)c(S(=O)(=O)Nc2ncnc3ccccc23)c(C)c1
2.1% (inactive) | -2.4% | O=C(O)CC(=O)N1CCc2ccccc2C1CN1C(=O)c2ccccc2C1=O (stereo not given)
8.5% (inactive) | 1.1% | COC(=O)CNc1nc(NS(=O)(=O)c2c(C)cc(C)cc2C)c2ccccc2n1
4.3% (inactive) | 5.5% | CCOC(=O)Cc1nc(NS(=O)(=O)c2c(C)cc(C)cc2C)c2ccccc2n1
32.1% | 7.5% | O=C(NCCO)c1ccccc1C(=O)NC[C@@H]1c2ccccc2CCN1C(=O)C1CCCCC1C(=O)O (stereo not given in full)
30.3% | 1.7% | O=C(O)[C@@H]1CCCN1C(=O)N1CCc2ccccc2[C@H]1CN1C(=O)c2ccccc2C1=O
39.3% | 7.3% | O=C(NC[C@@H]1c2ccccc2CCN1C(=O)[C@@H]1CCCC[C@@H]1C(=O)O)c1ccccc1CO
93.1% | 65.9% | COC(=O)C(C(=O)OC)c1cc(NS(=O)(=O)c2c(C)cc(C)cc2C)c2ccccc2c1O
– | 0.2% and -3.9% | Cc1ccc(S(=O)(=O)NC(=O)[C@@H]2c3ccccc3CCN2C(=O)[C@@H]2CCCC[C@@H]2C(=O)O)cc1
26.7% | 4% | O=C(O)[C@H]1CCCC[C@H]1C(=O)N1CCc2ccccc2[C@H]1CNS(=O)(=O)c1ccc([N+](=O)[O-])cc1
8.32% (inactive) | 11.9% | CCOC(=O)C(C(=O)OCC)c1cc(CN2C(=O)c3ccccc3C2=O)c2ccccc2n1
59% | 12.7% | CC(C)OC(=O)C(C(=O)C(F)(F)F)c1cc(NS(=O)(=O)c2ccccc2)c2ccccc2c1O (stereo not given)
4.8% (inactive) | 3.9% | CCOC(=O)C(C(=O)OCC)c1cc(CNS(=O)(=O)c2ccc(C)cc2C)c2ccccc2n1
1.1% (inactive) | -5.2% | C=CC(=O)NC[C@@H]1c2ccccc2CCN1C(=O)[C@@H]1CCCC[C@@H]1C(=O)O
7% (inactive) | -1.7% | O=S(=O)(Nc1nc(NCC2CCCCC2)nc2ccccc12)c1ccccc1
-4% (inactive) | 3.3% | O=C(O)C1CCCCC1C(=O)NCC1c2ccccc2CCN1C(=O)Cc1ccccc1 (stereo not given)
-0.6% (inactive) | -11.6% | O=C(O)C1CCCCC1C(=O)N1CCc2ccccc2[C@H]1C(=O)NC12CC3CC(CC(C3)C1)C2 (stereo not given in full)
1.6% (inactive) | -0.6% | COC(=O)[C@H]1CCCC[C@H]1C(=O)N1CCc2ccccc2[C@H]1CN1C(=O)c2ccccc2C1=O
9.5% (inactive) | 0.9% | O=C(O)c1ccccc1C(=O)NC[C@@H]1c2ccccc2CCN1C(=O)[C@@H]1CCCC[C@@H]1C(=O)O
3.2% (inactive) | -2% | O=C(O)C1CCCCC1C(=O)N1CCc2ccccc2C1c1ccccc1 (stereo not given)
36.7% | 5.6% | NC(=O)[C@H]1CCCC[C@H]1C(=O)N1CCc2ccccc2[C@H]1CN1C(=O)c2ccccc2C1=O
5.5% (inactive) | 3.8% | O=C(O)C1CCCCC1C(=O)Nc1ccccc1CN1C(=O)c2ccccc2C1=O (stereo not given)

inhibition (at 50 µM) | inhibition (inhibition, at 5 µM) | SMILES
2.1% (inactive) | -0.3% | O=C1c2ccccc2C(=O)N1C[C@@H]1c2ccccc2CCN1C(=O)C1CCCCC1
24.9% | -1.2% | O=C(NC[C@@H]1c2ccccc2CCN1C(=O)[C@@H]1CCCC[C@@H]1C(=O)O)c1ccc(CN2CCOCC2)cc1
-2.5% (inactive) | -6% | CCOC(=O)C(C(=O)OCC)c1nc(NS(=O)(=O)c2c(C)cc(C)cc2C)c2ccccc2n1
47.1% | 3.3% | O=C(NCCc1ccccc1)c1ccccc1C(=O)NC[C@@H]1c2ccccc2CCN1C(=O)C1CCCCC1C(=O)O (stereo not given in full)
-4.2% (inactive) and -2.2% (inactive) | -12.8% and -7.2% | COc1ccccc1CCNC(=O)[C@@H]1c2ccccc2CCN1C(=O)C1CCCCC1C(=O)O (stereo not given in full)
3.6% (inactive) | 5% | O=C(NC[C@@H]1c2ccccc2CCN1C(=O)[C@@H]1CCCC[C@@H]1C(=O)O)OCC1c2ccccc2-c2ccccc21
36.9% | 7% | O=C(Cc1ccccc1)NC[C@@H]1c2ccccc2CCN1C(=O)[C@@H]1CCCC[C@@H]1C(=O)O
3.7% (inactive) | -1.3% | O=C(O)[C@H]1CCCC[C@H]1C(=O)N1CCc2ccccc2[C@H]1CNc1nc(Cl)nc2ccccc12
21.5% | 1.1% | O=C(O)/C=C\C(=O)N1CCc2ccccc2C1CN1C(=O)c2ccccc2C1=O (stereo not given)
83% | 38.6% | NC(=O)c1ccccc1C(=O)NC[C@@H]1c2ccccc2CCN1C(=O)[C@@H]1CCCC[C@@H]1C(=O)O
13.5% (inactive) | 0.4% | O=C(O)C1CCCCC1C(=O)N1CCCCC1CN1C(=O)c2ccccc2C1=O (stereo not given)
9.9% (inactive) | 1.9% | O=C(O)c1ccccc1C(=O)N1CCc2ccccc2C1CN1C(=O)c2ccccc2C1=O (stereo not given)
105% | 79.7% | Cc1cc(C)c(S(=O)(=O)Nc2cc(C(C(=O)OC(C)C)C(=O)C(F)(F)F)c(O)c3ccccc23)c(C)c1 (stereo not given)
43.8% | 6.9% | O=C(NCCCN1CCOCC1)c1ccccc1C(=O)NC[C@@H]1c2ccccc2CCN1C(=O)C1CCCCC1C(=O)O (stereo not given in full)
12.9% (inactive) | -3.1% | O=C(O)[C@H]1CCCC[C@H]1C(=O)N1CCc2ccccc2[C@H]1CNS(=O)(=O)c1ccccc1
3.5% (inactive) | 3.1% | O=C1c2ccccc2C(=O)N1CC1c2ccccc2CCN1C(=O)Cc1ccccc1 (stereo not given)
-9.9% (inactive) | -3.5% | Cc1ccc(S(=O)(=O)NNc2nc(NCC(N)=O)nc3ccccc23)cc1
97% | 57.8% | Cc1ccc(S(=O)(=O)Nc2cc(C(C(=O)OC(C)C)C(=O)C(F)(F)F)c(O)c3ccccc23)c(C)c1 (stereo not given)
-3.7% (inactive) | -5.5% | O=C(O)C1CCCCC1C(=O)N1CCc2ccccc2[C@H]1C(=O)NCCc1ccccc1 (stereo not given in full)
65.5% | 19.1% | O=C(O)C1CCCCC1C(=O)N1CCc2ccccc2C1CN1C(=O)[C@H]2CCCC[C@H]2C1=O (stereo not given in full)
28.3% | 4.9% | Cc1ccc(S(=O)(=O)NNc2nc(C(C(=O)OC(C)C)C(=O)C(F)(F)F)nc3ccccc23)cc1 (stereo not given)
– | 12.5% and -3.6% | O=C(O)[C@H]1CCCC[C@H]1C(=O)N1CCC2=C(CCCC2)C1CN1C(=O)c2ccccc2C1=O (stereo not given in full)

inhibition (at 50 µM) | inhibition (inhibition, at 5 µM) | SMILES
-0.9% (inactive) | -1.1% | Cc1ccc(S(=O)(=O)NNc2nc(N3CC(O)CC3C(=O)O)nc3ccccc23)cc1 (stereo not given)
8% (inactive) | 0% | COc1ccc(CCN=C2C=C(NS(=O)(=O)c3c(C)cc(C)cc3C)c3ccccc3C2=O)cc1
42.4% | 4.9% | O=C(O)[C@H]1C2C=CC(C2)[C@H]1C(=O)N1CCc2ccccc2C1CN1C(=O)c2ccccc2C1=O (stereo not given in full)
1.9% (inactive) | -4.5% | Cc1cc(C)c(S(=O)(=O)Nc2nc(C(C(=O)OC(C)C)C(=O)C(F)(F)F)nc3ccccc23)c(C)c1 (stereo not given)
0.3% (inactive) | 0.3% | O=C(O)[C@H]1CCCC[C@H]1C(=O)NC(CN1C(=O)c2ccccc2C1=O)c1ccccc1 (stereo not given in full)
7.1% (inactive) | 4.69% | Cc1cc(C)c(S(=O)(=O)Nc2cc(C(C(=O)OCc3ccccc3)C(=O)OCc3ccccc3)c(O)c3ccccc23)c(C)c1
22.7% | -1% | O=C(NC[C@@H]1c2ccccc2CCN1C(=O)[C@@H]1CCCC[C@@H]1C(=O)O)c1ccc(CCl)cc1
86.4% | 49.5% | Cc1ccccc1S(=O)(=O)Nc1cc(C(C(=O)OC(C)C)C(=O)C(F)(F)F)c(O)c2ccccc12 (stereo not given)
2.3% (inactive) | 6.4% | O=C(O)CCCC(=O)N1CCc2ccccc2C1CN1C(=O)c2ccccc2C1=O (stereo not given)
17.1% (inactive) | 0.1% | Cc1ccc(S(=O)(=O)NC[C@@H]2c3ccccc3CCN2C(=O)[C@@H]2CCCC[C@@H]2C(=O)O)c(C)c1
11.4% (inactive) | -2.3% | O=C(O)CCC(=O)N1CCc2ccccc2C1CN1C(=O)c2ccccc2C1=O (stereo not given)
8.8% (inactive) and 2.3% (inactive) | -2.2% and 0.5% | O=C(O)[C@H]1CCCC[C@H]1C(=O)N1CCc2ccccc2C1CCN1C(=O)c2ccccc2C1=O (stereo not given in full)
77.7% | 27.7% | O=C(O)C1CCCCC1C(=O)N1CCc2ccccc2C1CN1Cc2ccccc2C1=O (stereo not given)
3.3% (inactive) | 1% | CC(C)CNc1nc(NS(=O)(=O)c2ccccc2)c2ccccc2n1
80.3% | 30.2% | Cc1ccc(S(=O)(=O)Nc2cc(C(C(=O)OC(C)C)C(=O)C(F)(F)F)c(O)c3ccccc23)cc1 (stereo not given)
13.9% (inactive) | 9.6% | CC(=O)Nc1cc(NS(=O)(=O)c2c(C)cc(C)cc2C)c2ccccc2c1O
68.1% | 18.5% | O=C(O)C1CCCCC1C(=O)N1CCc2ccccc2C1CN1C(=O)c2ccccc2S1(=O)=O (stereo not given)
77% | 36.6% | O=C(O)C1CCCCC1C(=O)N1CCc2ccccc2C1CN1C(=O)Cc2ccccc2C1=O (stereo not given)
6.8% (inactive) | 3.6% | Cc1cc(C)c(S(=O)(=O)Nc2nc(NCCO)nc3ccccc23)c(C)c1
7.85% (inactive) | -2.91% | O=C(Oc1cc(CN2C(=O)c3ccccc3C2=O)c2ccccc2[n+]1[O-])c1cccc(Cl)c1
-0.2% (inactive) | 1.1% | O=C1c2ccccc2C(=O)N1CC1=NCCc2ccccc21
-3.5% (inactive) | 1.5% | O=C(NC[C@@H]1c2ccccc2CCN1C(=O)[C@@H]1CCCC[C@@H]1C(=O)O)c1ccccc1
